Data from ChEMBL document CHEMBL2321859, “Cytotoxic betulin-derived hydroxypropargylamines trigger apoptosis” (Bioorg Med Chem, 2013).
In brackets after ≈: the same amount, converted by molar mass. Activity calls are given as the source filed them. The calls are words filed in the database; no cut-off is given here.

Experiments:
[1] = Cytotoxicity against human 518A2 cells assessed as cell viability after 96 hrs by SRB assay; assay type: functional, cell-based
8505C = assay: Cytotoxicity against human 8505C cells assessed as cell viability after 96 hrs by SRB assay; assay type: functional, cell-based
[2] = Cytotoxicity against human A253 cells assessed as cell viability after 96 hrs by SRB assay; assay type: functional, cell-based
A2780 = assay: Cytotoxicity against human A2780 cells assessed as cell viability after 96 hrs by SRB assay; assay type: functional, cell-based
A549 [3] = assay: Cytotoxicity against human A549 cells assessed as cell viability after 96 hrs by SRB assay; assay type: functional, cell-based
DLD-1 = assay: Cytotoxicity against human DLD1 cells assessed as cell viability after 96 hrs by SRB assay; assay type: functional, cell-based
MCF7 = assay: Cytotoxicity against human MCF7 cells assessed as cell viability after 96 hrs by SRB assay; assay type: functional, cell-based
[4] = Cytotoxicity against human Lipo cells assessed as cell viability after 96 hrs by SRB assay; assay type: functional, cell-based
SW-1736 = assay: Cytotoxicity against human SW1736 cells assessed as cell viability after 96 hrs by SRB assay; assay type: functional, cell-based
NIH3T3 = assay: Cytotoxicity against mouse NIH/3T3 cells assessed as cell viability after 96 hrs by SRB assay; assay type: cell-based; conditions: NIH3T3, 96 h
[5] = Solubility of the compound in water/DMSO mixture; assay type: physicochemical
Method in brief: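 Solubility was measured in water/DMSO (95:5, v/v) by HPLC with UV/vis detection.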

A549 [6] = assay: Induction of apoptosis in human A549 cells assessed as cell shrinking by acridine orange/propidium iodide staining; assay type: functional, cell-based
A549 [7] = assay: Cell cycle arrest in human A549 cells assessed as accumulation at G2/M phase by acridine orange/propidium iodide staining; assay type: functional, cell-based
A549 [8] = assay: Induction of apoptosis in human A549 cells assessed as chromatin condensation by acridine orange/propidium iodide staining; assay type: functional, cell-based
A549 [9] = assay: Induction of apoptosis in human A549 cells assessed as DNA fragmentation by DNA laddering assay; assay type: functional, cell-based
Method in brief: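 DNA fragmentation was checked by DNA laddering in treated human cancer cells, as an indicator of apoptotic cell death.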

A549 [10] = assay: Induction of apoptosis in human A549 cells assessed as membrane blebbing by acridine orange/propidium iodide staining; assay type: functional, cell-based
A549 [11] = assay: Induction of apoptosis in human A549 cells assessed as early apoptotic cells at 10 uM after 6 hrs by annexin V/propidium iodide staining-based FACS flow cytometric analysis relative to control; assay type: functional
Method in brief: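 A549 cells incubated 6 h with compound, then analysed by FACS annexin V/propidium iodide assay. Phosphatidylserine translocation to the outer membrane was taken as the early-apoptosis marker. Cells were scored as percentage dying by necrosis versus programmed cell death. Betulinic acid and maslinic acid were the reference standards.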

[12] = water/DMSO mixture, read-out: solubility

| SMILES | IC50 ([1]; Homo sapiens, 518A2, 96 h) [µM] | IC50 (8505C; Homo sapiens, 8505C, 96 h) [µM] | IC50 ([2]; Homo sapiens, A253, 96 h) [µM] | IC50 (A2780; Homo sapiens, A2780, 96 h) [µM] | IC50 (DLD-1; Homo sapiens, DLD-1, 96 h) [µM] | IC50 (MCF7; Homo sapiens, MCF7, 96 h) [µM] | IC50 (SW-1736; Homo sapiens, SW-1736, 96 h) [µM] | IC50 (NIH3T3) [µM] | IC50 (A549 [3]; Homo sapiens, A549, 96 h) [µM] | IC50 ([4]; Homo sapiens, Lipo, 96 h) [µM] | also measured |
| --- | --- | --- | --- | --- | --- | --- | --- | --- | --- | --- | --- |
| C=CCN(CC#C[C@@H](O)[C@]12CC[C@@H](C(=C)C)[C@@H]1[C@H]1CC[C@@H]3[C@@]4(C)CC[C@H](OC(C)=O)C(C)(C)[C@@H]4CC[C@@]3(C)[C@]1(C)CC2)CC=C [listing 1 of 2 here] | > 60 | > 60 | 43.1 | 18.2 | 57.6 | 31.1 | 48 | – | – | – | IC50 (A549 [3]; a549): > 30 µM; IC50 ([4]; lipo): 17 µM |
| C=CCN(CC#C[C@@H](O)[C@]12CC[C@@H](C(=C)C)[C@@H]1[C@H]1CC[C@@H]3[C@@]4(C)CC[C@H](OC(C)=O)C(C)(C)[C@@H]4CC[C@@]3(C)[C@]1(C)CC2)CC=C [listing 2 of 2 here] | – | – | – | – | – | – | – | > 60 | > 60 | 21.8 | IC50 ([1]; 518a2): 52 µM; IC50 (8505C; 8505c): 47.9 µM; IC50 ([2]; a253): 32.8 µM; IC50 (A2780; a2780): 12.4 µM; IC50 (DLD-1; dld-1): 44.2 µM; IC50 (MCF7; mcf7): 15.7 µM; IC50 (SW-1736; sw-1736): 30.2 µM |
| C=C(C)[C@@H]1CC[C@]2([C@H](O)C#CCN3CCSCC3)CC[C@]3(C)[C@H](CC[C@@H]4[C@@]5(C)CC[C@H](OC(C)=O)C(C)(C)[C@@H]5CC[C@]43C)[C@@H]12 | 9.3 | 2 | 7.5 | 4.3 | 19 | 3.8 | 3.7 | 8.8 | 16.3 | 3.5 | – |
| C=C(C)[C@@H]1CC[C@]2([C@H](O)C#CCN3CCCC3)CC[C@]3(C)[C@H](CC[C@@H]4[C@@]5(C)CCC(=O)C(C)(C)[C@@H]5CC[C@]43C)[C@@H]12 | 5.6 | 3.4 | 3.4 | 3.6 | 2.6 | 3.1 | 6 | 6.4 | 3.5 | 5.6 | solubility [5, 12]: 182 µg/mL (≈ 332 µM) |
| C=C(C)[C@@H]1CC[C@]2([C@H](O)C#CCN3CCCCCC3)CC[C@]3(C)[C@H](CC[C@@H]4[C@@]5(C)CC[C@H](OC(C)=O)C(C)(C)[C@@H]5CC[C@]43C)[C@@H]12 | 22.4 | 32.3 | 20.1 | 14.4 | 40.8 | 13.5 | 32.3 | 17 | 47 | > 30 | – |
| C#C[C@H](O)[C@]12CC[C@@H](C(=C)C)[C@@H]1[C@H]1CC[C@@H]3[C@@]4(C)CC[C@H](O)C(C)(C)[C@@H]4CC[C@@]3(C)[C@]1(C)CC2 | 15.1 | 16.1 | 14.1 | 9.7 | 21.9 | 11.9 | 13 | 10.5 | 20.4 | 12.9 | – |
| C#C[C@H](O)[C@]12CC[C@@H](C(=C)C)[C@@H]1[C@H]1CC[C@@H]3[C@@]4(C)CCC(=O)C(C)(C)[C@@H]4CC[C@@]3(C)[C@]1(C)CC2 | 22.4 | 16.7 | 13.4 | 9.8 | 19 | 17.1 | 18.4 | > 35 | 21.2 | 21.7 | – |
| C=C(C)[C@@H]1CC[C@]2([C@H](O)C#CCN(C3CCCCC3)C3CCCCC3)CC[C@]3(C)[C@H](CC[C@@H]4[C@@]5(C)CC[C@H](OC(C)=O)C(C)(C)[C@@H]5CC[C@]43C)[C@@H]12.Cl | > 30 | > 30 | > 30 | > 30 | > 30 | > 30 | > 30 | > 30 | > 30 | > 30 | solubility [5, 12]: 100 µg/mL |
| C=C(C)[C@@H]1CC[C@]2([C@H](O)C#CCN(C)C)CC[C@]3(C)[C@H](CC[C@@H]4[C@@]5(C)CC[C@H](OC(C)=O)C(C)(C)[C@@H]5CC[C@]43C)[C@@H]12.Cl | 7.2 | 6.7 | 6.4 | 4.9 | 12.9 | 3.7 | 6.5 | 5.8 | 11.1 | 8.6 | solubility [5, 12]: 312 µg/mL |
| C=C(C)[C@@H]1CC[C@]2(C(=O)O)CC[C@]3(C)[C@H](CC[C@@H]4[C@@]5(C)CC[C@H](O)C(C)(C)[C@@H]5CC[C@]43C)[C@@H]12 [BETULINIC ACID] | – | – | – | 11 | – | – | – | 10 | – | 9.7 | solubility ([5]; buffer): 166 µg/mL (≈ 363 µM) |
| C=C(C)[C@@H]1CC[C@]2([C@@H](O)C#CCN(CCC)CCC)CC[C@]3(C)[C@H](CC[C@@H]4[C@@]5(C)CC[C@H](OC(C)=O)C(C)(C)[C@@H]5CC[C@]43C)[C@@H]12.CI | 4.6 | 4.1 | 3.5 | 2.3 | 4.8 | 3.2 | 3.2 | 6.8 | 4.5 | 4.3 | Activity (A549 [6]): Active; Activity (A549 [7]): Active; Activity (A549 [8]): Active; Activity (A549 [9]): Active; Activity (A549 [10]): Active; Activity (A549 [11]): >90% |
| C=C(C)[C@@H]1CC[C@]2([C@H](O)C#CCN(CCC)CCC)CC[C@]3(C)[C@H](CC[C@@H]4[C@@]5(C)CC[C@H](OC(C)=O)C(C)(C)[C@@H]5CC[C@]43C)[C@@H]12 | 21 | 28 | 15.2 | 12 | 20.7 | 16.5 | 7.5 | > 30 | 25.9 | 24.2 | – |
| C=C(C)[C@@H]1CC[C@]2([C@@H](O)CCCN(C(C)C)C(C)C)CC[C@]3(C)[C@H](CC[C@@H]4[C@@]5(C)CC[C@H](O)C(C)(C)[C@@H]5CC[C@]43C)[C@@H]12 | 2.1 | 2.3 | 1.8 | 1.6 | 2.3 | 0.7 | 1.7 | 1.7 | 2.2 | 2.3 | Activity (A549 [6]): Active; Activity (A549 [7]): Active; Activity (A549 [8]): Active; Activity (A549 [9]): Active; Activity (A549 [10]): Active; Activity (A549 [11]): >90% |
| C=C(C)[C@@H]1CC[C@]2([C@H](O)C#CCN(C(C)C)C(C)C)CC[C@]3(C)[C@H](CC[C@@H]4[C@@]5(C)CC[C@H](O)C(C)(C)[C@@H]5CC[C@]43C)[C@@H]12 | 6.4 | 5.8 | 8.2 | 5.4 | 9.1 | 8.2 | 4 | 6.2 | 8.3 | 10.3 | – |
| C#C[C@H](O)[C@]12CC[C@@H](C(=C)C)[C@@H]1[C@H]1CC[C@@H]3[C@@]4(C)CC[C@H](OC(C)=O)C(C)(C)[C@@H]4CC[C@@]3(C)[C@]1(C)CC2 | 32.5 | 22.9 | 16.5 | 9.3 | > 30 | 20.5 | 23 | 32.3 | 42.2 | 28.9 | – |
| C=C(C)[C@@H]1CC[C@]2([C@H](O)C#CCN3CCNCC3)CC[C@]3(C)[C@H](CC[C@@H]4[C@@]5(C)CC[C@H](OC(C)=O)C(C)(C)[C@@H]5CC[C@]43C)[C@@H]12.Cl | 5 | 6.9 | 4.6 | 2.7 | 5.2 | 2.5 | 7.7 | 4 | 6.5 | 2.7 | solubility [5, 12]: 178 µg/mL |
| C=C(C)[C@@H]1CC[C@]2([C@@H](O)C#CCN3CCCC3)CC[C@]3(C)[C@H](CC[C@@H]4[C@@]5(C)CC[C@H](OC(C)=O)C(C)(C)[C@@H]5CC[C@]43C)[C@@H]12 | 12.1 | 11.1 | 10.4 | 8.3 | 18.8 | 7.7 | 20 | 14.5 | 12 | 11.6 | – |
| C=C(C)[C@@H]1CC[C@]2([C@@H](O)C#CCN(Cc3ccccc3)Cc3ccccc3)CC[C@]3(C)[C@H](CC[C@@H]4[C@@]5(C)CC[C@H](OC(C)=O)C(C)(C)[C@@H]5CC[C@]43C)[C@@H]12 | > 30 | > 30 | > 70 | > 70 | > 70 | 27.2 | > 70 | > 70 | > 70 | > 70 | – |
